Measured values gathered from unrelated publications.
Lines come from different studies, so protocols differ.
SLC6A3: Sodium-dependent dopamine transporter (SLC6A3, Homo sapiens, UniProt Q01959)
PDE10A: cAMP and cAMP-inhibited cGMP 3',5'-cyclic phosphodiesterase 10A (PDE10A, Homo sapiens, UniProt Q9Y233)
DRD3: D(3) dopamine receptor (DRD3, Homo sapiens, UniProt P35462)

Structure (SMILES)	target	test	system	setting	measurement	result
CCOC(=O)C12CC1C(n1ccc3c(NC4CC4)nc(C#Cc4ccccc4)nc31)C(O)C2O (stereo not drawn)	SLC6A3	ligand displacement, radioligand	–	10 µM	inhibition	-260%
COc1cc2ccnc(Cc3ccc4cnn(C)c4c3)c2cc1OC	PDE10A	enzyme activity, inhibitor, FP	–	0.1 µM	inhibition	69%
Cc1[nH]c(C)c(S(=O)(=O)Nc2cc(Cl)cc(C(F)(F)F)c2)c1C(=O)N1CCC(F)(F)C1	DRD3	β-arrestin recruitment, agonist	–	90 min	Emax	101%
COc1cc2ncnc(Cc3cccc(-c4ccncc4)c3)c2cc1OC	PDE10A	enzyme activity, inhibitor, FP	–	0.1 µM	inhibition	57%
CSc1nc(NCCC2CC2)c2ncn([C@H]3[C@H](O)[C@H](O)[C@@H]4C[C@@H]43)c2n1	SLC6A3	ligand displacement, radioligand	–	10 µM	inhibition	16%
COc1ccc(C(=O)c2ncnc3cc(OC)c(OC)cc23)cc1	PDE10A	enzyme activity, inhibitor, FP	–	0.1 µM	inhibition	39%
CCOC(=O)[C@@]12C[C@@H]1[C@@H](n1cnc3c(NCCCCCCc4ccccc4)nc(I)nc31)[C@H](O)[C@@H]2O	SLC6A3	ligand displacement, radioligand	–	10 µM	inhibition	73%
Cc1[nH]c(C)c(S(=O)(=O)Nc2ccc(Cl)c(Cl)c2Cl)c1C(=O)N1CCC(F)(F)C1	DRD3	β-arrestin recruitment, agonist	–	90 min	Emax	92%
CCCCC(=O)Nc1ccc(-c2ccc3ncn(CCC)c(=O)c3c2)cn1	Discoidin domain-containing receptor 2 (DDR2, Homo sapiens, UniProt Q16832)	binding, competition with immobilised ligand	–	0.5 µM	remaining binding	100%
COc1ccc2ccnc(Cc3cccc(-c4ccccc4)c3)c2c1	PDE10A	enzyme activity, inhibitor, FP	–	0.1 µM	inhibition	5%
CCOC(=O)[C@@]12C[C@@H]1[C@@H](n1cnc3c(NCCCCCc4ccccc4)nc(C#Cc4ccc(Cl)s4)nc31)[C@H](O)[C@@H]2O	SLC6A3	transporter uptake, inhibitor, radiometric	HEK293	10 µM	inhibition	< 5%
Cc1[nH]c(C)c(S(=O)(=O)Nc2ccc(C(F)(F)F)c(Cl)c2)c1C(=O)N1CCC(O)C1 (stereo not drawn)	DRD3	β-arrestin recruitment, agonist	–	90 min	Emax	89%
CCOC(=O)C12CC1C(n1ccc3c(NCCCc4ccccc4)nc(C#Cc4ccc(Cl)s4)nc31)C(O)C2O (stereo not drawn)	SLC6A3	ligand displacement, radioligand	–	10 µM	inhibition	61%
c1ccc(-c2cccc(Cc3ccnc4cc(C5COC5)ccc34)c2)cc1	PDE10A	enzyme activity, inhibitor, FP	–	0.1 µM	inhibition	3%
C1=C/COCc2cc(ccc2OCCN2CCCC2)Nc2nccc(n2)-c2cccc(c2)COC/1	Calcium/calmodulin-dependent protein kinase type IV (CAMK4, Homo sapiens, UniProt Q16566)	binding	–	0.1 µM	remaining binding	100%
CCOC(=O)[C@@]12C[C@@H]1[C@@H](n1ccc3c(NCCCCCc4ccccc4)nc(C#Cc4ccccc4)nc31)[C@H](O)[C@@H]2O	SLC6A3	ligand displacement, radioligand	–	10 µM	inhibition	63%
COc1ccc2nccc(Cc3cccc(-c4ccc(C(=O)O)cc4)c3)c2c1	PDE10A	enzyme activity, inhibitor, FP	–	0.1 µM	inhibition	11%
Cc1[nH]c(C)c(S(=O)(=O)Nc2ccc([N+](=O)[O-])c(Cl)c2)c1C(=O)N1CCC(F)(F)C1	DRD3	β-arrestin recruitment, agonist	–	90 min	Emax	101%
COc1ccc2oc(-c3ccc4nc(N)oc4c3)c/c(=N\c3ccccc3NC(=O)CCN)c2c1	Activated CDC42 kinase 1 (TNK2, Homo sapiens, UniProt Q07912)	binding	–	1 µM	remaining binding	100%
Cc1ccc(NS(=O)(=O)c2c(C)[nH]c(C)c2C(=O)N2CCC2)cc1Cl	DRD3	β-arrestin recruitment, agonist	–	90 min	Emax	96%
CCOC(=O)[C@@]12C[C@@H]1[C@@H](n1cnc3c(Nc4ccccc4)nc(I)nc31)[C@H](O)[C@@H]2O	SLC6A3	ligand displacement, radioligand	–	10 µM	inhibition	32%
Cc1[nH]cc(S(=O)(=O)Nc2ccc(C(F)(F)F)c(Cl)c2)c1C(=O)N1CCC(F)(F)C1	DRD3	β-arrestin recruitment, agonist	–	90 min	Emax	91%
CNC(=O)[C@@]12C[C@@H]1[C@@H](n1cnc3c(Nc4ccccc4)nc(C#Cc4ccc(Cl)s4)nc31)[C@H](O)[C@@H]2O	SLC6A3	ligand displacement, radioligand	–	10 µM	inhibition	84%
COc1cc2ncnc(Cc3cccc(-c4ccc(CO)cc4)c3)c2cc1OC	PDE10A	enzyme activity, inhibitor, FP	–	0.1 µM	inhibition	66%
Cc1[nH]c(C)c(S(=O)(=O)Nc2ccc(Cl)c(C(F)(F)F)c2)c1C(=O)N1CCCC1	DRD3	β-arrestin recruitment, agonist	–	90 min	Emax	88%
COc1ccc2c(Cc3ccc(OC)c(OC)c3)ccnc2c1	PDE10A	enzyme activity, inhibitor, FP	–	0.1 µM	inhibition	33%
Cc1[nH]c(C)c(S(=O)(=O)Nc2ccc(C(=O)C(F)(F)F)c(Cl)c2)c1C(=O)N1CCC(F)(F)C1	DRD3	β-arrestin recruitment, agonist	–	90 min	Emax	96%
